Converted amounts (≈) assume the structure as drawn.
Assays:
Format in all cases: functional
Mycobacterium kansasii [1] = assay: Antimycobacterial activity against Mycobacterium kansasii 6509/96 after 7 days; settings: 6509/96, 168 h
Procedure, shortened: (§1)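 Šula's semisynthetic medium micromethod at 37 °C, read after 7, 14 and 21 days. The 1.0 McFarland suspension was diluted 10^-4. MIC determined. 6509/96 is a clinical isolate.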

Mycobacterium avium [2] = assay: Antimycobacterial activity against Mycobacterium avium 330/80 after 21 days; settings: 330/80, 504 h
Mycobacterium kansasii [3] = assay: Antimycobacterial activity against Mycobacterium kansasii 235/80 after 21 days; settings: 235/80, 504 h; procedure, shortened: as §1
Mycobacterium kansasii [4] = assay: Antimycobacterial activity against Mycobacterium kansasii 235/80 after 14 days; settings: 235/80, 336 h; procedure, shortened: as §1
Mycobacterium kansasii [5] = assay: Antimycobacterial activity against Mycobacterium kansasii 235/80 after 7 days; settings: 235/80, 168 h; procedure, shortened: as §1
[6] = system: Mycobacterium tuberculosis; assay: Antimycobacterial activity against Mycobacterium tuberculosis H37Rv 331/88 after 21 days; settings: H37Rv 331/88, 504 h
Mycobacterium kansasii [7] = assay: Antimycobacterial activity against Mycobacterium kansasii 6509/96 after 21 days; settings: 6509/96, 504 h; procedure, shortened: as §1
Mycobacterium kansasii [8] = assay: Antimycobacterial activity against Mycobacterium kansasii 6509/96 after 14 days; settings: 6509/96, 336 h; procedure, shortened: as §1
[9] = system: Mycobacterium tuberculosis; assay: Antimycobacterial activity against Mycobacterium tuberculosis H37Rv 331/88 after 14 days; settings: H37Rv 331/88, 336 h
Mycobacterium avium [10] = assay: Antimycobacterial activity against Mycobacterium avium 330/80 after 14 days; settings: 330/80, 336 h

Compound | MIC (Mycobacterium kansasii [1]) [µM] | MIC (Mycobacterium avium [2]) [µM] | MIC (Mycobacterium kansasii [3]) [µM] | MIC (Mycobacterium kansasii [4]) [µM] | MIC (Mycobacterium kansasii [5]) [µM] | MIC [6] [µM] | MIC (Mycobacterium kansasii [7]) [µM] | MIC (Mycobacterium kansasii [8]) [µM] | MIC [9] [µM] | MIC (Mycobacterium avium [10]) [µM]
O=C(Nc1cccc(Br)c1)c1cccc([N+](=O)[O-])c1O | 125 (≈ 42.1 µg/mL) | 250 (≈ 84.3 µg/mL) | 125 (≈ 42.1 µg/mL) | 125 (≈ 42.1 µg/mL) | 62.5 (≈ 21.1 µg/mL) | 62.5 (≈ 21.1 µg/mL) | 125 (≈ 42.1 µg/mL) | 125 (≈ 42.1 µg/mL) | 62.5 (≈ 21.1 µg/mL) | 250 (≈ 84.3 µg/mL)
O=C(Nc1cccc(Cl)c1)c1cccc([N+](=O)[O-])c1O | 125 (≈ 36.6 µg/mL) | 500 (≈ 146 µg/mL) | 250 (≈ 73.2 µg/mL) | 125 (≈ 36.6 µg/mL) | 62.5 (≈ 18.3 µg/mL) | 62.5 (≈ 18.3 µg/mL) | 125 (≈ 36.6 µg/mL) | 125 (≈ 36.6 µg/mL) | 62.5 (≈ 18.3 µg/mL) | 500 (≈ 146 µg/mL)
O=C(Nc1cccc(I)c1)c1cccc([N+](=O)[O-])c1O | 125 (≈ 48 µg/mL) | 500 (≈ 192 µg/mL) | 125 (≈ 48 µg/mL) | 125 (≈ 48 µg/mL) | 62.5 (≈ 24 µg/mL) | 62.5 (≈ 24 µg/mL) | 125 (≈ 48 µg/mL) | 125 (≈ 48 µg/mL) | 62.5 (≈ 24 µg/mL) | 500 (≈ 192 µg/mL)
NNC(=O)c1ccncc1 [ISONIAZID] | 4 (≈ 0.549 µg/mL) | > 250 | > 250 | > 250 | > 250 | 1 (≈ 0.137 µg/mL) | 8 (≈ 1.1 µg/mL) | 8 (≈ 1.1 µg/mL) | 0.5 (≈ 0.0686 µg/mL) | > 250
O=C(Nc1ccc([N+](=O)[O-])cc1)c1cccc([N+](=O)[O-])c1O | 62.5 (≈ 19 µg/mL) | 125 (≈ 37.9 µg/mL) | 125 (≈ 37.9 µg/mL) | 62.5 (≈ 19 µg/mL) | 32 (≈ 9.7 µg/mL) | 32 (≈ 9.7 µg/mL) | 125 (≈ 37.9 µg/mL) | 125 (≈ 37.9 µg/mL) | 32 (≈ 9.7 µg/mL) | 125 (≈ 37.9 µg/mL)
O=C(Nc1cccc(F)c1)c1cccc([N+](=O)[O-])c1O | 125 (≈ 34.5 µg/mL) | 500 (≈ 138 µg/mL) | 250 (≈ 69.1 µg/mL) | 125 (≈ 34.5 µg/mL) | 62.5 (≈ 17.3 µg/mL) | 62.5 (≈ 17.3 µg/mL) | 250 (≈ 69.1 µg/mL) | 250 (≈ 69.1 µg/mL) | 62.5 (≈ 17.3 µg/mL) | 500 (≈ 138 µg/mL)

Reference: ChEMBL document CHEMBL3627671, “Novel derivatives of nitro-substituted salicylic acids: Synthesis, antimicrobial activity and cytotoxicity” (Bioorg Med Chem, 2015)
